What all share (assay type): functional
What all share (details): read-out: GI

The test system of assay [1] is Alternaria kikuchiana. In words: Fungistatic activity against Alternaria kikuchiana assessed as inhibition of mycelial growth measured at 50 ug/mL at 28 degC after 72 hr relative to control. The procedure, abridged:
(§1)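 Compounds in acetone at stock levels of 500 and 50 µg/mL; 1 mL of stock mixed into 9 mL thawed potato dextrose agar at 50 °C and poured. Solidified plates were inoculated with a 4 mm mycelial disk, inverted, and held at 28 °C for 72 h. Water served as negative control, in triplicate. Inhibition was calculated as (C−T)/C × 100% from colony radii.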

The subject of assay [2] is Fusarium graminearum. Briefly: Fungistatic activity against Fusarium graminearum assessed as inhibition of mycelial growth measured at 5 ug/mL at 28 degC after 72 hr relative to control. The method, boiled down: (§2)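 Poisoned-food plate assay with Gibberella zeae. Compound in acetone (500 or 50 µg/mL stocks) is mixed 1:9 with molten potato dextrose agar at 50 °C and poured. Once set, plates are inoculated with a 4 mm mycelium disk, inverted, and held 72 h at 28 °C. Water is the negative control, run in triplicate. Colony radius is measured, and inhibition = (C−T)/C × 100%.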

Assay [3] concerns Fusarium graminearum. In words: Fungistatic activity against Fusarium graminearum assessed as inhibition of mycelial growth measured at 50 ug/mL at 28 degC after 72 hr relative to control. The procedure, abridged: as §2
Assay [4] deals with Alternaria kikuchiana. Briefly: Fungistatic activity against Alternaria kikuchiana assessed as inhibition of mycelial growth measured at 5 ug/mL at 28 degC after 72 hr relative to control. The method, boiled down: as §1

Results on 19 compounds are retold here after ChEMBL document CHEMBL3046311, “Synthesis and antifungal activities of alkyl N-(1,2,3-thiadiazole-4-carbonyl) carbamates and S-alkyl N-(1,2,3-thiadiazole-4-carbonyl) carbamothioates” (2005).

SMILES strings stand for the structures.

Turning to `CCCCOC(=O)NC(=O)c1csnn1`, the values for the inhibition of growth at 50 µg/mL in the assay with Alternaria kikuchiana [1] and in the assay on Fusarium graminearum [3] were 50% and 11%, respectively. For the same compound, the inhibition of growth at 5 µg/mL in the assay with Fusarium graminearum [2] was 6%; in the assay with Alternaria kikuchiana [4], 23%.

Consider `CCCCCOC(=O)NC(=O)c1csnn1`, for which the inhibition of growth at 50 µg/mL with Alternaria kikuchiana [1] came to 45%; in the assay with Fusarium graminearum [3], 42%. For the same compound, the inhibition of growth at 5 µg/mL is 4% in the assay on Fusarium graminearum [2] and 36% in the assay on Alternaria kikuchiana [4].

On to `CC(C)CCOC(=O)NC(=O)c1csnn1`, for which the inhibition of growth at 50 µg/mL worked out at 50% with Alternaria kikuchiana [1] and 100% with Fusarium graminearum [3]. For the same compound, the figures for the inhibition of growth at 5 µg/mL with Fusarium graminearum [2] and with Alternaria kikuchiana [4] were 15% and 25%, respectively.

On to `CCCCCCOC(=O)NC(=O)c1csnn1`, for which the inhibition of growth at 50 µg/mL is 90.7% in the assay on Alternaria kikuchiana [1] and 92% in the assay on Fusarium graminearum [3]. Besides, the inhibition of growth at 5 µg/mL worked out at 23% in the assay with Fusarium graminearum [2] and 54% with Alternaria kikuchiana [4].

Regarding `CCCCCCCOC(=O)NC(=O)c1csnn1`, the inhibition of growth at 50 µg/mL turned out to be 50% in the assay on Alternaria kikuchiana [1] and 92% with Fusarium graminearum [3]. For the same compound, the inhibition of growth at 5 µg/mL in the assay with Fusarium graminearum [2] is 78%; with Alternaria kikuchiana [4] it was 20%.

On to `CCCCCCCCOC(=O)NC(=O)c1csnn1`, for which the inhibition of growth at 50 µg/mL in the assay on Alternaria kikuchiana [1] was found to be 50%; in the assay on Fusarium graminearum [3] it was 81%. The inhibition of growth at 5 µg/mL in the assay on Fusarium graminearum [2] came out at 63%; in the assay with Alternaria kikuchiana [4], 20%.

In the case of `CCCCCCCCCOC(=O)NC(=O)c1csnn1`, the inhibition of growth at 50 µg/mL with Alternaria kikuchiana [1] turned out to be 50%; in the assay with Fusarium graminearum [3] it was 60%. Besides, the inhibition of growth at 5 µg/mL with Fusarium graminearum [2] worked out at 23%; in the assay with Alternaria kikuchiana [4] it was 27%.

`CCCCCCCCCCOC(=O)NC(=O)c1csnn1`: the figures for the inhibition of growth at 50 µg/mL in the assay on Alternaria kikuchiana [1] and in the assay on Fusarium graminearum [3] were 54% and 75%, respectively. Further, the inhibition of growth at 5 µg/mL turned out to be 42% in the assay on Fusarium graminearum [2] and 54% in the assay with Alternaria kikuchiana [4].

Consider `CCCCCCCCCCCOC(=O)NC(=O)c1csnn1`, for which the inhibition of growth at 50 µg/mL in the assay on Alternaria kikuchiana [1] came out at 40%; with Fusarium graminearum [3], 78%. Also, the inhibition of growth at 5 µg/mL worked out at 59% in the assay with Fusarium graminearum [2] and 10% in the assay on Alternaria kikuchiana [4].

As for `O=C(NC(=O)c1csnn1)OC1CCCCC1`, the inhibition of growth at 50 µg/mL in the assay on Alternaria kikuchiana [1] was 59%; with Fusarium graminearum [3], 17%. The inhibition of growth at 5 µg/mL was determined as 0% in the assay with Fusarium graminearum [2] and 32% in the assay with Alternaria kikuchiana [4].

On to `CCCCCCCCCCCCCCOC(=O)NC(=O)c1csnn1`, for which the inhibition of growth at 50 µg/mL in the assay on Alternaria kikuchiana [1] was found to be 50%; in the assay with Fusarium graminearum [3] it was 100%. Further, the inhibition of growth at 5 µg/mL came out at 0% in the assay with Fusarium graminearum [2] and 15% in the assay on Alternaria kikuchiana [4].

As to `CCCCCCCCCCCCCCCCOC(=O)NC(=O)c1csnn1`, the inhibition of growth at 50 µg/mL is 27% with Alternaria kikuchiana [1] and 67% with Fusarium graminearum [3]. For the same compound, the values for the inhibition of growth at 5 µg/mL with Fusarium graminearum [2] and with Alternaria kikuchiana [4] were 0% and 14%, respectively.

For the compound `O=C(NC(=O)c1csnn1)OCCCCCCCCCCBr`, the inhibition of growth at 50 µg/mL was determined as 41% in the assay on Alternaria kikuchiana [1] and 42% in the assay with Fusarium graminearum [3]. Further, the results for the inhibition of growth at 5 µg/mL in the assay with Fusarium graminearum [2] and with Alternaria kikuchiana [4] were 25% and 0%, respectively.

As for `O=C(NC(=O)c1csnn1)OCCCCCCCCCCCCBr`, the values for the inhibition of growth at 50 µg/mL in the assay with Alternaria kikuchiana [1] and in the assay with Fusarium graminearum [3] were 36% and 21%, respectively. Further, the inhibition of growth at 5 µg/mL in the assay on Fusarium graminearum [2] turned out to be 6%; with Alternaria kikuchiana [4], 13%.

`CCCSC(=O)NC(=O)c1csnn1`: the results for the inhibition of growth at 50 µg/mL with Alternaria kikuchiana [1] and in the assay with Fusarium graminearum [3] were 36% and 54%, respectively. Further, the inhibition of growth at 5 µg/mL in the assay with Fusarium graminearum [2] turned out to be 27%; in the assay with Alternaria kikuchiana [4], 9%.

`CCCCSC(=O)NC(=O)c1csnn1`: the inhibition of growth at 50 µg/mL amounted to 36% with Alternaria kikuchiana [1] and 10% with Fusarium graminearum [3]. The results for the inhibition of growth at 5 µg/mL with Fusarium graminearum [2] and with Alternaria kikuchiana [4] were 0% and 32%, respectively.

For the compound `CCCCCCSC(=O)NC(=O)c1csnn1`, the inhibition of growth at 50 µg/mL with Alternaria kikuchiana [1] was 27%; with Fusarium graminearum [3] it was 75%. Further, the inhibition of growth at 5 µg/mL stood at 25% in the assay on Fusarium graminearum [2] and 4% in the assay on Alternaria kikuchiana [4].

With `CCCCCCCSC(=O)NC(=O)c1csnn1`, the inhibition of growth at 50 µg/mL was determined as 32% with Alternaria kikuchiana [1] and 35% in the assay on Fusarium graminearum [3]. Further, the inhibition of growth at 5 µg/mL in the assay on Fusarium graminearum [2] was 12%; in the assay with Alternaria kikuchiana [4], 4%.

As to `CCCCCCCCSC(=O)NC(=O)c1csnn1`, the figures for the inhibition of growth at 50 µg/mL in the assay with Alternaria kikuchiana [1] and in the assay with Fusarium graminearum [3] were 18% and 31%, respectively. Moreover, the inhibition of growth at 5 µg/mL with Fusarium graminearum [2] came out at 10%; in the assay on Alternaria kikuchiana [4], 0%.
